High-throughput results deposited in PubChem BioAssay by several laboratories.
MC4R antagonist – human MC4R antagonism in cAMP assay. P32245. MC4R-expressing cells, MTII-stimulated cAMP, LANCE TR-FRET. inhibition, % at 6.5 µM. 0.48% of 360,000 active;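 active = inhibition above its plate's cutoff, the mean of tested wells on that plate plus 3 SD, cut at about 29% in these data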
Target sequence (P32245 whole entry, looked up): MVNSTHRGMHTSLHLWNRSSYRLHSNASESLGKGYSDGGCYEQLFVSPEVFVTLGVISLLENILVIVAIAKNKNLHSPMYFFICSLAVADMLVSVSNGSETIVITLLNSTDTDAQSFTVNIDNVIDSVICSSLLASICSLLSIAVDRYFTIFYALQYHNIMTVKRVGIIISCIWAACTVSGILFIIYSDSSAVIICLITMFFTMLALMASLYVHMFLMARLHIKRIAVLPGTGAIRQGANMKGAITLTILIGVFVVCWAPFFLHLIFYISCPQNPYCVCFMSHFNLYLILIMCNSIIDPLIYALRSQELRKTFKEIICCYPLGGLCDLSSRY
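system = U2OS cells with stable human MC4R expression | also added = Melanotan II challenge after compound preincubation | dosing = one concentration, 6.5 µM nominal | incubation = compound 30 min, challenge 1 h, detection 1 h | measured by = TR-FRET with Eu-cAMP and labeled anti-cAMP, 671 nm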
MC4R barr agon – agonists of human melanocortin 4 receptor (MC4R) beta-arrestin; P32245; U2OS MC4R beta-arrestin complementation, luminescence; percent of melanotan II response, DMSO zero; activation, % at 8.9 µM; 0.98% of 360,000 active;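 active = activation above a per-plate cutoff, the mean activation of sample wells on that plate plus 3 SD, cut at about 8% in these data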
Efflux pump mplx – antifungal efflux pump inhibition, Nile Red retention; inhibition, % at 10 µM; AID 485275; 0.44% of 330,000 active; S. cerevisiae Candida pump triplex;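 active = plate passing quality check with inhibition over a set limit, or well fluorescence over plate mean plus 4 SD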;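 note: Nile Red retained in pooled yeast measured as flow cytometry median fluorescence; higher means more Nile Red kept so more efflux inhibition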
GalR3 antag – human GalR3 antagonism; HEK293 GalR3-CNG cAMP membrane potential fluorescence; galR3 body fused to GalR1 C-terminus; inhibition, % at 3 µM; AID 651719; O60755; 0.44% of 360,000 active;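 active = inhibition above the screen-wide average plus 3 SD, cut at about 13% in these data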;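 note: forskolin and galanin both at EC90 stimulate the cells; cAMP rise reported by CNG channel membrane potential dye signal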
Target sequence (O60755 1-299 limits assumed): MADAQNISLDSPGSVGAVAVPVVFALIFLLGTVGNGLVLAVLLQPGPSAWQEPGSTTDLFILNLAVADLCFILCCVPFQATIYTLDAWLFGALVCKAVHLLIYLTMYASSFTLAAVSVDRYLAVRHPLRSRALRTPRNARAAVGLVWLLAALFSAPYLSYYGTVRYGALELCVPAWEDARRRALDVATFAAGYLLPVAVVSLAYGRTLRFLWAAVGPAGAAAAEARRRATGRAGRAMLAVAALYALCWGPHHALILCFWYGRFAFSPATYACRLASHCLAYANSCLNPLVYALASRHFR
Calb FLC – affects C. albicans growth with fluconazole; C. albicans CaCi-2 + fluconazole, Alamar Blue growth, 48 h; growth inhibition, % (concentration not given with the values); 0.57% of 300,000 active; AID 1979;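 active = growth inhibition above about 58% in most replicates, limit read from the data, passing the limit was not always enough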;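 note: all wells also contain fluconazole at 8 µg/ml as a sub-toxic cotreatment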
H9c2 TAG inh – reduces triacylglycerol accumulation in H9c2 cells; 0.66% of 230,000 active; AID 651582; Nile Red lipid (TAG) fluorescence; cells loaded with 200 µM oleic acid; inhibition, % at 12.5 µM;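 active = pattern-corrected inhibition of lipid staining of at least 50% with the nuclear-stain viability signal not falling by more than 50%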
U2OS cAMP counter – counter-screen for MC4R antagonists: nonselective cAMP signaling inhibitors; shares compounds with MC4R antagonist; parental U2OS, forskolin cAMP, LANCE TR-FRET; inhibition, % at 6.5 µM; 26% of 1,600 active; AID 602193;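 active = mean inhibition over triplicates above the low-control well mean plus 3 SD, set per campaign, cut at about 13% in these data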;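 note: signal is single emission at 671 nm which falls as cellular cAMP rises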
MC4R antag conf – human MC4R cAMP antagonism confirmation; shares compounds with MC4R antagonist; MC4R-expressing cells, MTII-stimulated cAMP, TR-FRET; inhibition, % at 6.5 µM; 27% of 1,600 active; AID 602195; in the data active = inhibition above about 29%
Of the large screens only hits and unclear results are named; the others gave an inactive call (follow-up assays come after a bar, where shown). Rows were chosen to be rich in hits. Some 2.9% of all compounds tested hit in one or more screens of this group.

Cc1ccccc1/C=C/C(=O)c1ccc([N+](=O)[O-])o1	none (no result: MC4R antagonist, MC4R barr agon, H9c2 TAG inh)
NS(=O)(=O)c1c(Sc2ccccc2C(=O)O)ccc2ccccc12	MC4R antagonist 37 | U2OS cAMP counter 17 | MC4R antag conf 38
O=C(/C=C1\OCc2ccccc21)c1ccccc1	none (no result: MC4R antagonist, MC4R barr agon, Efflux pump mplx, Calb FLC, H9c2 TAG inh)
COc1ccccc1NC(=O)CSc1nnnn1C1CCCCC1	MC4R antagonist 30 (no result: H9c2 TAG inh) | U2OS cAMP counter inactive | MC4R antag conf inactive
Cc1csc(NC(=O)c2ccc(Cl)nc2)n1	MC4R antagonist 29 (no result: H9c2 TAG inh) | U2OS cAMP counter inactive | MC4R antag conf inactive
O=C(NCc1cccnc1)C(=O)Nc1nc2ccccc2s1	MC4R antagonist 30 (no result: H9c2 TAG inh) | U2OS cAMP counter inactive | MC4R antag conf inactive
COc1cccc(C2CC(OCCF)=CC(=O)O2)c1 (configuration not stated)	none (no result: MC4R antagonist, MC4R barr agon, Efflux pump mplx, Calb FLC, H9c2 TAG inh)
COc1ccc(CCNC(=O)C2(C)CCC(=O)N2Cc2ccc(F)cc2Cl)cc1OC (configuration not stated)	MC4R antagonist 38.9 (no result: H9c2 TAG inh) | U2OS cAMP counter inactive | MC4R antag conf inactive
COc1ccc([N+](=O)[O-])c(S(=O)(=O)c2ccc(Cl)cc2)n1	none
O=Cc1s/c(=N\S(=O)(=O)c2ccccc2)n(CCCCl)c1Cl	MC4R antagonist 45.9 (no result: Efflux pump mplx) | U2OS cAMP counter inactive | MC4R antag conf inactive
Cc1c(NC(=S)N/C(=N/S(=O)(=O)c2ccccc2)c2ccccc2)c(=O)n(-c2ccccc2)n1C	MC4R antagonist 30 | U2OS cAMP counter inactive | MC4R antag conf inactive
CC(=O)Nc1ccc(C(=O)N2CCCCC2c2cc(C(=O)Nc3ccccc3Cl)no2)cc1 (configuration not stated)	none (no result: Efflux pump mplx, Calb FLC)
COc1ccccc1C(=O)NC(CCSC)C(=O)OCC(=O)N1CCCC1=O (configuration not stated)	MC4R antagonist 29 (no result: Calb FLC) | U2OS cAMP counter 17 | MC4R antag conf 42
CSCCC(NC(=O)c1ccc([N+](=O)[O-])cc1Cl)C(=O)OCC(=O)NC1CCCC(C)C1C (configuration not stated)	MC4R antagonist 33.0 (no result: H9c2 TAG inh) | U2OS cAMP counter 17.0 | MC4R antag conf 40.0
CCCCCNC(=O)C(C1CC1)n1c(=O)c(-c2ccco2)nc2ccccc21 (configuration not stated)	none (no result: MC4R antagonist, MC4R barr agon, Efflux pump mplx, Calb FLC, H9c2 TAG inh)
Cc1nc2cc(OC3(C)CCN(Cc4ccc(OC(F)(F)F)cc4)C3)ccc2s1 (configuration not stated)	none (no result: Efflux pump mplx, Calb FLC)
CC1(C)CC(=O)C(C=NCCN2CCN(C3CC(=O)N(c4ccc(Br)cc4)C3=O)CC2)=C(O)C1 (configuration not stated)	MC4R antagonist 33 (no result: H9c2 TAG inh) | U2OS cAMP counter inactive | MC4R antag conf inactive
CCCc1cc(C(=O)Nc2cnn(Cc3ccc(F)cc3)c2)no1	none
COC(=O)CCN1CCSCCS1(=O)=O	none (no result: MC4R antagonist, MC4R barr agon, Efflux pump mplx, Calb FLC, H9c2 TAG inh)
CC(=O)NC1=NC(=O)/C(=C/c2cc(C)n(-c3cccc(C(=O)O)c3)c2C)S1	none (no result: Efflux pump mplx, H9c2 TAG inh)
CC(C)Cc1ccc(C(C)/C=C2/CCC(CN3CCCCC3)C2=O)cc1 (configuration not stated)	none (no result: Efflux pump mplx, Calb FLC)
COC(=O)c1sc(-c2ccc(Cl)cc2)cc1NC(=O)/C=C/C(=O)O	MC4R antagonist 47 | U2OS cAMP counter 13 | MC4R antag conf inactive
Cc1cnc(C(=O)OCC(=O)c2ccc(Br)s2)cn1	MC4R antagonist 30 | U2OS cAMP counter 13 | MC4R antag conf inactive
COc1ccccc1C(=O)Nc1nnc(-c2ccccc2)s1	none (no result: H9c2 TAG inh)
COc1ccc(N2CCN(C(c3cccs3)C(C)NC(=O)c3ccc4c(c3)OCO4)CC2)cc1 (configuration not stated)	MC4R antagonist 34 (no result: H9c2 TAG inh) | U2OS cAMP counter inactive | MC4R antag conf inactive
COc1ccc(Cc2c(C(C)(C)C)nc3ccc(Cl)cn23)c(C)c1	none (no result: MC4R antagonist, MC4R barr agon, Efflux pump mplx, Calb FLC, H9c2 TAG inh)
CCNC(=O)Cn1cc(C(F)(F)F)cc(Cl)c1=O	MC4R antagonist 30 | U2OS cAMP counter inactive | MC4R antag conf inactive
O=C(NCc1ccccc1Cl)c1ccncc1	none (no result: H9c2 TAG inh)
O=C(NN1C(=O)/C(=C/c2cccs2)SC1=S)c1ccncc1	none
Cc1ccccc1C(=O)NNC(=O)CCc1ccccc1	MC4R antagonist 32 | U2OS cAMP counter inactive | MC4R antag conf inactive
CCc1ccc(-n2c(SCC(=O)c3ccc4c(c3)NC(=O)CO4)nc3ccccc3c2=O)cc1	none
O=C(OCC(=O)N1CCCC1=O)c1cc(Cl)ccc1O	none
O=C(NCc1ccccc1)c1nc(S(=O)(=O)Cc2ccccc2)ncc1Cl	MC4R antagonist 47.9 (no result: H9c2 TAG inh) | U2OS cAMP counter 33.8 | MC4R antag conf 59.9
Cc1cc(OC(F)F)ccc1NC(=S)NCCc1ccccc1	none
COc1cccc(-n2c(C)cc(/C=C3/C(=N)N4C(=NC3=O)SN=C4S(C)(=O)=O)c2C)c1	MC4R antagonist 29 | U2OS cAMP counter inactive | MC4R antag conf inactive
CCOC(=O)C(C)(C)NS(=O)(=O)c1ccc(Cl)c([N+](=O)[O-])c1	MC4R antagonist 40 | U2OS cAMP counter 21 | MC4R antag conf 35
CN(C)c1ccc(C=c2c3ccccc3n3c2cc(-c2ccccc2)[n+]3C)cc1	none (no result: Efflux pump mplx, Calb FLC)
O=C(NCc1ccccc1)c1cc(C2COCCN2C(=O)c2ccc(Cl)cc2)on1 (configuration not stated)	none (no result: Efflux pump mplx, Calb FLC)
COC(=O)[C@]12C[C@H](CC(=O)NCCCN3CCCC3=O)C(=O)N(Cc3ccccc3)C1=C[C@H](C(C)C)O[C@@H]2C1CC1	none (no result: MC4R antagonist, MC4R barr agon, Efflux pump mplx, Calb FLC, H9c2 TAG inh)
O=C(Cn1ncc(Cl)c(Cl)c1=O)N1CCN(Cc2ccccc2)CC1	MC4R antagonist 29, H9c2 TAG inh 64 (no result: Efflux pump mplx) | U2OS cAMP counter 26 | MC4R antag conf 40
CCN(CC)S(=O)(=O)c1ccc(N2CCOCC2)c(NC(=O)c2ccccc2F)c1	MC4R antagonist 30 | U2OS cAMP counter inactive | MC4R antag conf inactive
CCCNC(=O)Nc1nc2ccccc2s1	none
CCOCCOC(=O)c1ccc(-n2cnc(C)n2)nc1	none
